Reference: article PMC3472112 (Structure (London, England : 1993), 2012)
Like-named read-outs stand apart in the source and are kept apart here. Each block holds one molecule with its values, some of them ahead of it.

Key:
Tm0922 = target: T1, Tm0922 (Thermotoga maritima, UniProt Q9X024); assay: isothermal titration calorimetry; format: binding
T1 sequence (Q9X024 1-490): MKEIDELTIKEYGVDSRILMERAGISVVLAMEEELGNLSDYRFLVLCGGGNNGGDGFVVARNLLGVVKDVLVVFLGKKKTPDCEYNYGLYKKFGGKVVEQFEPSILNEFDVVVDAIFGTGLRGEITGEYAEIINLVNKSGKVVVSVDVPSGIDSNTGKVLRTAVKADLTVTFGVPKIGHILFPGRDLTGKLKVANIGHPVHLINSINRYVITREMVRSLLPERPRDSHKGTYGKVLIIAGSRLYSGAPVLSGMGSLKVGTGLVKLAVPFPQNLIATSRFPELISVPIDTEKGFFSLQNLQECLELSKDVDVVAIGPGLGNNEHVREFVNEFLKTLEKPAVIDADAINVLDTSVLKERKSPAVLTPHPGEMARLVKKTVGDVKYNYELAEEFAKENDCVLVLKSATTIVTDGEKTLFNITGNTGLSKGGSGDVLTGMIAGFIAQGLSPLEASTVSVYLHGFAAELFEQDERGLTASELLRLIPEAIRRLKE
Procedure, shortened: (§1)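 Isothermal titrations were run at 25°C, with Tm0922 also tested at 55°C, in 100 mM HEPES pH 7.5 with 100 mM NaCl. Purified protein was in the cell at 70-130 μM. Metabolite ligands from the NAD-related and thymine-related sets were titrated to final concentrations 1.2 to 5 times the protein concentration. Binding parameters were taken from curves fitted to the titration profiles.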

AI-BP = target: T2, AI-BP (Mus musculus, UniProt Q8K4Z3); assay: isothermal titration calorimetry; format: binding; conditions: 100 mM HEPES pH 7.5, 100 mM NaCl, 25°C
T2 sequence (Q8K4Z3 25-282): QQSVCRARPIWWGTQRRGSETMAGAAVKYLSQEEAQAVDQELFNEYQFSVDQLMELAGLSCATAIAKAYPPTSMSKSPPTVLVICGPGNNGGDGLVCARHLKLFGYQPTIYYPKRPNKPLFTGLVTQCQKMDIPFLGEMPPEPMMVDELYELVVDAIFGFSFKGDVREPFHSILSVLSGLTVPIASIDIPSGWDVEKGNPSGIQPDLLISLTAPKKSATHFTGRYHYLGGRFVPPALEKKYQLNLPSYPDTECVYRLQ
Procedure, shortened: as §1

YxkO [1] = target: T3, YxkO (Bacillus subtilis, UniProt P94368); assay: isothermal titration calorimetry; format: binding
T3 sequence (P94368 1-276): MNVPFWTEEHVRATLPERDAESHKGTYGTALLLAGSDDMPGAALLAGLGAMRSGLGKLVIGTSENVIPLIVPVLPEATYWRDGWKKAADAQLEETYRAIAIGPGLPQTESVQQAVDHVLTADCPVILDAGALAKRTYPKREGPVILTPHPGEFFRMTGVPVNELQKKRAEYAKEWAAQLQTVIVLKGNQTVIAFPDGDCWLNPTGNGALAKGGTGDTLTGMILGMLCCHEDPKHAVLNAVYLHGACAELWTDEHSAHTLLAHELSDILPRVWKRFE
Procedure, shortened: as §1

YxkO [2] = target: T3, YxkO; assay: crystal structure; conditions: ATP-binding site, Mg2+
YxkO [3] = target: T3, YxkO; assay: crystal structure; format: binding; conditions: kinase substrate site, AMP/Mg2+ in ATP site; dehydratase substrate
purified protein [4] = substrate: Nc1ncnc2c1ncn2[C@@H]1O[C@H](COP(=O)(O)OP(=O)(O)O)[C@@H](O)[C@H]1O; assay: purified protein; format: biochemical, Bacillus subtilis; conditions: co-substrate NADHX, 25°C, varied: cofactor
purified protein [5] = substrate: NC(=O)C1=CN([C@@H]2O[C@H](COP(=O)(O)OP(=O)(O)OC[C@H]3O[C@@H](n4cnc5c(N)ncnc54)[C@H](O)[C@@H]3O)[C@@H](O)[C@H]2O)C(O)CC1; assay: purified protein; format: biochemical, Bacillus subtilis; conditions: co-substrate ADP, 25°C

Kd (YxkO [1]): 595 ± 134 µM
Molecule: Nc1ncnc2c1ncn2[C@@H]1O[C@H](COP(=O)(O)OP(=O)(O)OP(=O)(O)O)[C@@H](O)[C@H]1O [ATP]

Kd (Tm0922): 105 ± 11.1 µM
Molecule: Nc1ncnc2c1ncn2[C@@H]1O[C@H](COP(=O)(O)OP(=O)(O)OC[C@H]2O[C@@H]([n+]3cccc(C(=O)O)c3)[C@H](O)[C@@H]2O)[C@@H](O)[C@H]1OP(=O)(O)O [NAADP]

Kd (YxkO [1]): 9.6 ± 0.7 µM
Molecule: NC(=O)C1=CN([C@@H]2O[C@H](COP(=O)(O)OP(=O)(O)OC[C@H]3O[C@@H](n4cnc5c(N)ncnc54)[C@H](O)[C@@H]3O)[C@@H](O)[C@H]2O)C=CC1 [NADH]

Kd (Tm0922): 5.3 ± 1.2 µM
Molecule: NC(=O)C1=CN([C@@H]2O[C@H](COP(=O)(O)OP(=O)(O)OC[C@H]3O[C@@H](n4cnc5c(N)ncnc54)[C@H](OP(=O)(O)O)[C@@H]3O)[C@@H](O)[C@H]2O)C=CC1 [NADPH]

Kd (Tm0922): 6 ± 0.9 µM
Molecule: NC(=O)c1ccc[n+]([C@@H]2O[C@H](COP(=O)(O)OP(=O)(O)OC[C@H]3O[C@@H](n4cnc5c(N)ncnc54)[C@H](OP(=O)(O)O)[C@@H]3O)[C@@H](O)[C@H]2O)c1 [NADP]

Continued, molecule first:

Molecule: Nc1ncnc2c1ncn2[C@@H]1O[C@H](COP(=O)(O)OP(=O)(O)OC[C@H]2OC(O)[C@H](O)[C@@H]2O)[C@@H](O)[C@H]1O (stereo partly shown) [ADPR]
Kd (Tm0922; 100 mM HEPES pH 7.5, 100 mM NaCl, 25°C (55°C also tested), likely YjeF_N site): 5.1 ± 0.4 µM
Kd (AI-BP): 451 ± 30.8 µM

Molecule: Nc1ncnc2c1ncn2[C@@H]1O[C@H](COP(=O)(O)OP(=O)([O-])OC[C@H]2O[C@@H]([n+]3cccc(C(=O)O)c3)[C@H](O)[C@@H]2O)[C@@H](O)[C@H]1O [NAAD]
crystal structure (cocktail soak) (YxkO [2]): nicotinic acid adenine dinucleotide (NAAD) is bound in the same position

Molecule: NC(=O)C1=CN([C@@H]2O[C@H](COP(=O)(O)OP(=O)(O)OC[C@H]3O[C@@H](n4cnc5c(N)ncnc54)[C@H](OP(=O)(O)O)[C@@H]3O)[C@@H](O)[C@H]2O)C(O)CC1 (stereo partly shown) [NADPHX]
crystal structure (ATP/Mg2+ co-crystal soaked with NADPH) (YxkO [3]): Coordination of NADPHX in the active site of YxkO

Molecule: NC(=O)c1ccc[n+]([C@@H]2O[C@H](COP(=O)(O)OP(=O)(O)OC[C@H]3O[C@@H](n4cnc5c(N)ncnc54)[C@H](O)[C@@H]3O)[C@@H](O)[C@H]2O)c1 [NAD]
crystal structure (cocktail soak) (YxkO [2]): YxkO and Tm0922 crystals soaked with cocktail G contained NAD in the predicted ATP-binding site

B1: YxkO (Bacillus subtilis subsp. subtilis str. 168) (protein)
chain: MNVPFWTEEHVRATLPERDAESHKGTYGTALLLAGSDDMPGAALLAGLGAMRSGLGKLVIGTSENVIPLIVPVLPEATYWRDGWKKAADAQLEETYRAIAIGPGLPQTESVQQAVDHVLTADCPVILDAGALAKRTYPKREGPVILTPHPGEFFRMTGVPVNELQKKRAEYAKEWAAQLQTVIVLKGNQTVIAFPDGDCWLNPTGNGALAKGGTGDTLTGMILGMLCCHEDPKHAVLNAVYLHGACAELWTDEHSAHTLLAHELSDILPRVWKRFE
Km (purified protein [4]): 6.43 ± 0.49 µM
kcat (purified protein [4]): 0.35 ± 0.01 s⁻¹
kcat (purified protein [5]): 0.35 ± 0.01 s⁻¹
